Source: ChEMBL document CHEMBL3351639, “Fluorinated analogues of marsanidine, a highly α2-AR/imidazoline I1 binding site-selective hypotensive agent. Synthesis and biological activities” (Eur J Med Chem, 2014)

Assays:
[1] = molecular target: T1, Alpha-2A adrenergic receptor (Homo sapiens, UniProt P08913); test: Agonist activity at human alpha2A adrenoceptor expressed in CHO-K1 cells after 30 mins by [35S]GTPgammaS binding assay; format: functional, cell-based
T1 sequence (P08913 whole entry): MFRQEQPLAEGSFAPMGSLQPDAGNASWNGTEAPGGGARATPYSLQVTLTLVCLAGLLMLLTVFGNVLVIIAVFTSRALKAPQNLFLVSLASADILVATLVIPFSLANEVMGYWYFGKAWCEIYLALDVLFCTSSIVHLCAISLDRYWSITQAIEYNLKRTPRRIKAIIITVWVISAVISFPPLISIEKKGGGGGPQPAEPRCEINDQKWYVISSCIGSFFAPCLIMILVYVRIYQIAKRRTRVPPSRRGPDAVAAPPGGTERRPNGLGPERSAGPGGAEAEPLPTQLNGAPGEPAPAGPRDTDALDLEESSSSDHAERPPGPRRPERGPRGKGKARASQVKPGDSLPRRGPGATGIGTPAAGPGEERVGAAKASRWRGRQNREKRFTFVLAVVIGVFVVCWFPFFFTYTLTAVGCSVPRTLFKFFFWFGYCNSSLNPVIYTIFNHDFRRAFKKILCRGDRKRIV
Method in brief: (§1)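 Membranes from CHO cells stably expressing human α2A-AR (5 µg protein) were incubated with 7 or 8 serial dilutions of compound and 0.1 nM [35S]GTPγS. Buffer: 25 mM Tris, 1 mM EDTA, 5 mM MgCl2, 20 mM NaCl, 1 µM GDP, 1 mM DTT, 30 µM ascorbic acid, pH 7.4. Incubation 30 min at RT, then vacuum filtration and scintillation counting. Run in duplicate, at least 3 repeats.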

[2] = molecular target: T2, Adrenergic receptor alpha-1 (Rattus norvegicus, UniProt P15823+P23944+P43140); test: Displacement of [3H]prazosin from alpha1-adrenoceptor in Sprague-Dawley rat brain membranes after 45 mins by liquid scintillation counting; format: cell membranes, Membrane
T2 sequence (P15823 whole entry): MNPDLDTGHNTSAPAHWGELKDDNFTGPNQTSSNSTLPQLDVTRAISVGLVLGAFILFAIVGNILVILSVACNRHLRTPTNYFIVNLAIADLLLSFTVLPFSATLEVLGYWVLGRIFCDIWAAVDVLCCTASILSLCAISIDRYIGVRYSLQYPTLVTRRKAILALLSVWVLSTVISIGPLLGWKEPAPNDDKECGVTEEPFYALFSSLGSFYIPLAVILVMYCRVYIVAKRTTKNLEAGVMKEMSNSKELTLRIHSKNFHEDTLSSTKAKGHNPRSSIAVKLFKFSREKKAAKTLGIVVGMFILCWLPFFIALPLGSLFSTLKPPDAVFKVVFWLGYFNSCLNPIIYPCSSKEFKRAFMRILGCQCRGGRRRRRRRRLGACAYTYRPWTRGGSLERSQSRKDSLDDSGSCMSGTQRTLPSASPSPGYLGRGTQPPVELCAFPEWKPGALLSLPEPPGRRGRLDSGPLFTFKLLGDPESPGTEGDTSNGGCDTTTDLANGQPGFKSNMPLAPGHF
T2 sequence (P23944 whole entry): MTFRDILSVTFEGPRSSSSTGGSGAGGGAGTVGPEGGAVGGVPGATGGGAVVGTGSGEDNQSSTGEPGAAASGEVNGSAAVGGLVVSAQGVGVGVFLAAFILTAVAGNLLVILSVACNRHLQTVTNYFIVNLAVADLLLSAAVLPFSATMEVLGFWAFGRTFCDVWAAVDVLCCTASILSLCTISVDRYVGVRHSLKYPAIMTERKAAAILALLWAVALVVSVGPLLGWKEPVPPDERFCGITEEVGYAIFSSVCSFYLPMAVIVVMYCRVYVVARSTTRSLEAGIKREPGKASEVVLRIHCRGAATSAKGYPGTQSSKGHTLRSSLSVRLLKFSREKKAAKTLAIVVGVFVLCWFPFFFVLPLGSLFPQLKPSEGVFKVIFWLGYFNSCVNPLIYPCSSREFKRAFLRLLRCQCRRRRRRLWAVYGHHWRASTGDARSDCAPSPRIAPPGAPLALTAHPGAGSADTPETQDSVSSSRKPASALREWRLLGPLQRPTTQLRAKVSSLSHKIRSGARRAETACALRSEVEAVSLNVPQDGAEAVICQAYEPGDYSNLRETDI
T2 sequence (P43140 whole entry): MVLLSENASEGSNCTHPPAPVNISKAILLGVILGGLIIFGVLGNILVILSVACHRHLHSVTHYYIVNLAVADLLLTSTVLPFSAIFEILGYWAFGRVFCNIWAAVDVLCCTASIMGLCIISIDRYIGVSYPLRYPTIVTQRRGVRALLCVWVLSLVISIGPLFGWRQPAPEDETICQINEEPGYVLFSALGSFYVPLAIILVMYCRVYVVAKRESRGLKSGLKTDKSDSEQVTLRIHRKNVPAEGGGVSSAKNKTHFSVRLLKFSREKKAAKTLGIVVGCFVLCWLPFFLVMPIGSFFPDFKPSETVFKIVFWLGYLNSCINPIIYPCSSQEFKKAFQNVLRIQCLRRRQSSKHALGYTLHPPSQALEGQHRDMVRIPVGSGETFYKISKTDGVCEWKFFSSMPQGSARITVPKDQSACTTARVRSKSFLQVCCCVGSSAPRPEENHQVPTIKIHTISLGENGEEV
Method in brief: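 Crude P2 membranes from brains of male Sprague-Dawley rats (250–280 g), 0.2–0.3 mg protein. Radioligand 1 nM [3H]RX821002 (α2) or [3H]prazosin (α1); 11 concentrations of compound, 0.1 nM–100 µM. Non-specific binding: 10 µM rauwolscine (α2) or 10 µM phenylephrine (α1). Triplicate incubation, RT, 45 min. PEI-soaked glass-fibre filtration, then scintillation counting. Ki by Cheng-Prusoff; 3–4 experiments, or one for low-affinity compounds.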

[3] = tested on: Rattus norvegicus; test: Hypertensive activity in anesthetized Wistar rat assessed as maximal increase in mean arterial blood pressure at 0.1 mg/kg, iv measured during 60 mins post dose; format: organism-based; set-up: dose 0.1 mg/kg, route intravenous; conditions: in vivo, 1 h
Method in brief: (§2)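 Male Wistar rats (200–290 g) anaesthetized with thiopental 70 mg/kg i.p., maintained at 30 µg/kg/min; body temperature 36–37 °C. Carotid catheter recorded MAP and HR; jugular catheter for infusion. After 40 min of saline/thiopental infusion (1.2 ml/h), 0.1 mg/kg given as i.v. bolus (time 0). Signals sampled at 100 Hz. Maximal change from time 0 over 60 min, and its time, recorded. Saline vehicle control; n = 4–5.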

[4] = molecular target: T3, Alpha-2A adrenergic receptor (Homo sapiens) (UniProt P08913); test: Intrinsic activity at human alpha2A adrenoceptor expressed in CHO-K1 cells after 30 mins by [35S]GTPgammaS binding assay relative to norepinephrine; format: functional, cell-based; method in brief: as §1
T3 sequence (whole entry): T1 sequence (P08913 whole entry)

[5] = tested on: Rattus norvegicus; test: Cardiovascular activity in anesthetized Wistar rat assessed as maximal reduction in heart rate at 0.1 mg/kg, iv measured during 60 mins post dose; format: functional; method in brief: as §2
[6] = tested on: Rattus norvegicus; test: Hypotensive activity in anesthetized Wistar rat assessed as maximal reduction in mean arterial blood pressure at 0.1 mg/kg, iv measured during 60 mins post dose; format: functional; method in brief: as §2

## Fc1ccc2cnn(N=C3NCCN3)c2c1
[1]
  EC50: 0.0389 µM
[2]
  Ki: 0.9183 µM
[3]
  Activity: 24.8 mmHg
[4]
  Intrinsic activity: 5.2%
[5]
  Activity: 118 bpm
[6]
  Activity: 36 mmHg

## Fc1cccc2cnn(N=C3NCCN3)c12
[1]
  EC50: 0.2 µM
[2]
  Ki: 1.625 µM
[3]
  Activity: 21.1 mmHg
[4]
  Intrinsic activity: 18%
[5]
  Activity: 128 bpm
[6]
  Activity: 59.4 mmHg

## Fc1ccc2c(cnn2N=C2NCCN2)c1
[2]
  Ki: 2.32 µM
[3]
  Activity: 14.6 mmHg
[5]
  Activity: 61 bpm
[6]
  Activity: 8.6 mmHg

## Fc1ccc2cnn(CC3=NCCN3)c2c1
[2]
  Ki: 0.5183 µM
[3]
  Activity: 23.6 mmHg
[5]
  Activity: 52 bpm
[6]
  Activity: 12.7 mmHg

## Fc1ccc2c(cnn2CC2=NCCN2)c1
[2]
  Ki: 0.4763 µM
[3]
  Activity: 0.8 mmHg
[5]
  Activity: 12 bpm
[6]
  Activity: 7.2 mmHg
